# Results: ChEMBL document CHEMBL3044914, “Synthesis of novel 12-aryl-8,9,10,12-tetrahydrobenzo[a]xanthene-11-thiones and evaluation of their biocidal effects” (2012)
# Assays:
# Spodoptera litura [1] = assay: Insect growth regulatory activity against Spodoptera litura third-instar larvae assessed as abnormal or dead larva level at 0.1% measured after 24 hr post compound treatment by leaf-dip method; type: functional
# Outline: (§1)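 Third-instar larvae were reared on artificial diet, newly moulted and pre-weighed at 30–40 mg. The 0.1% solution was a stock, applied at different concentrations. Leaves on moistened filter paper in Petri dishes were sprayed with the test solution and dried. Ten larvae were placed per dish, in triplicate, with carrier-solvent controls. Larval weight, mortality, pupation, deformed pupae, intermediates, adult emergence and deformed adults were recorded after 24 h.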
# Alternaria porri = assay: Antifungal activity against Alternaria porri by food poison technique; type: functional; details: read-out: ED50 (the source's name)
# Fusarium oxysporum = assay: Antifungal activity against Fusarium oxysporum by food poison technique; type: functional; details: read-out: ED50 (the source's name)
# Spodoptera litura [2] = assay: Insect growth regulatory activity against Spodoptera litura third-instar larvae assessed as mortality at 0.1% measured after 24 hr post compound treatment by leaf-dip method; type: functional; outline: as §1
# [3] = Inhibition of soil urease assessed as urea-N level at 1% compound level measured after 27 hr; details: concentration not given here
# Outline: (§2)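 Soil from cultivated institute farm fields, 50 g air-dried per beaker, moisture kept daily with distilled water. Compound in acetone added at 1% of applied urea-N (0.1 mg); urea-alone control; completely randomized design, three replicates. 5 g samples taken at 9 and 27 h, extracted with 1 M sodium sulfate containing phenyl mercuric acetate to stop hydrolysis; urea-N estimated.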
# Spodoptera litura [4] = assay: Insecticidal activity against Spodoptera litura third-instar larvae exposed to 0.1% compound on ventral side of larvae assessed as mortality after 24 hr post compound treatment by contact method; type: functional
# Outline: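 Topical treatment of third-instar larvae aged 7 ± 1 day. Each treatment was run in triplicate with solvent as control. Mortality was recorded after 24 h.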
# Spodoptera litura [5] = assay: Insect growth regulatory activity against Spodoptera litura third-instar larvae assessed as normal adult level at 0.1% measured after 24 hr post compound treatment by leaf-dip method; type: functional
# Spodoptera litura [6] = assay: Insect growth regulatory activity against Spodoptera litura third-instar larvae assessed as abnormal pupa or dead pupa level at 0.1% measured after 24 hr post compound treatment by leaf-dip method; type: functional; outline: as §1
# [7] = Inhibition of soil urease assessed as urea-N level at 1% compound level measured after 9 hr; details: concentration not given here; outline: as §2
# Macrophomina phaseolina = assay: Antifungal activity against Rhizoctonia bataticola by food poison technique; type: functional; details: read-out: ED50 (the source's name)
# Spodoptera litura [8] = assay: Insect growth regulatory activity against Spodoptera litura third-instar larvae assessed as growth inhibition index at 0.1% measured after 24 hr post compound treatment by leaf-dip method; type: functional
# Spodoptera litura [9] = assay: Insecticidal activity against Spodoptera litura third-instar larvae fed on 0.1% compound pre-treated castor leaves assessed as mortality after 24 hr post compound treatment by feeding method; type: functional
# Outline: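 Castor leaf was dipped for 2 s in a 0.1% solution, air-dried and placed on moist filter paper in 9 cm Petri plates. Third-instar larvae aged 7 ± 1 day were prestarved 4 h and released singly into each plate. There were thirty replications per treatment, with a solvent control. Mortality was scored at 24 h.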
# Athelia rolfsii = assay: Antifungal activity against Athelia rolfsii by food poison technique; type: functional; details: Agroathelia rolfsii; read-out: ED50 (the source's name)
SMILES,Activity (Spodoptera litura [1]),EC50 (Alternaria porri),EC50 (Fusarium oxysporum),mortality (Spodoptera litura [2]),inhibition [3],mortality (Spodoptera litura [4]),Activity (Spodoptera litura [5]),Activity (Spodoptera litura [6]),inhibition [7],EC50 (Macrophomina phaseolina),growth inhibition (GI) (Spodoptera litura [8]),mortality (Spodoptera litura [9]),EC50 (Athelia rolfsii)
CC1(C)CC(=S)C2=C(C1)Oc1ccc3ccccc3c1C2c1ccc(Cl)cc1 (centres undefined),10%,311 µg/mL,245 µg/mL,40%,18%,30%,30%,20%,35%,334 µg/mL,70%,40%,280 µg/mL
COc1cc(C2C3=C(CC(C)(C)CC3=S)Oc3ccc4ccccc4c32)ccc1O (centres undefined),0%,433 µg/mL,438 µg/mL,10%,12%,0%,70%,20%,-6%,567 µg/mL,30%,10%,670 µg/mL
CC1(C)CC(=S)C2=C(C1)Oc1ccc3ccccc3c1C2c1ccc2ccccc2c1 (centres undefined),20%,165 µg/mL,189 µg/mL,0%,3%,0%,70%,10%,1%,244 µg/mL,30%,80%,199 µg/mL
CC1(C)CC(=S)C2=C(C1)Oc1ccc3ccccc3c1C2c1cccc(Br)c1 (centres undefined),50%,321 µg/mL,310 µg/mL,50%,6%,30%,0%,–,15%,475 µg/mL,100%,10%,478 µg/mL
Cc1ccc(C2C3=C(CC(C)(C)CC3=S)Oc3ccc4ccccc4c32)cc1 (centres undefined),10%,385 µg/mL,410 µg/mL,30%,12%,10%,50%,10%,33%,489 µg/mL,50%,20%,321 µg/mL
S=C1CCCC2=C1C(c1cccc(Cl)c1)c1c(ccc3ccccc13)O2 (centres undefined),20%,268 µg/mL,320 µg/mL,30%,2%,30%,40%,10%,6%,380 µg/mL,60%,60%,426 µg/mL
COc1ccc(C2C3=C(CC(C)(C)CC3=S)Oc3ccc4ccccc4c32)cc1 (centres undefined),10%,406 µg/mL,279 µg/mL,10%,-4%,0%,60%,20%,5%,478 µg/mL,40%,10%,365 µg/mL
CCCCC(O)(Cn1cncn1)c1ccc(Cl)cc1Cl (centres undefined) [HEXACONAZOLE],–,25.5 µg/mL,20.6 µg/mL,–,–,–,–,–,–,334 µg/mL,–,–,13 µg/mL
